A short description of data set [1]: Cytotoxicity against MDCK cells. The data set is classed as cell-based, Canis lupus familiaris. The settings on record: dog. The essentials:
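MDCK cells (ATCC) grown in DMEM containing glutamine, supplemented with 10% fetal calf serum. CC50 is the mean of three independent assays.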

For data set [2], the target named is Neuraminidase (Influenza A virus) (UniProt A5Z252). Nature of the data set: Inhibition of Influenza A virus (H5N1) neuraminidase N1 at 20 microg/ml after 30 mins by fluorescence based assay. The method, boiled down: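 Fluorescence-based kit assay with purified N1-type neuraminidase in detection buffer. Test compound was added, then neuraminidase substrate. Incubated at 37 °C for 30 min; fluorescence read at excitation 340 nm and emission 535 nm.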

The next data set can be described thus: cells. The format is functional, cell-based, Influenza A virus (A/Thailand/Kan353/2004(H5N1)). The conditions noted are these: Influenza A virus, MDCK, 48 h.
The test system of data set [3] is Vesicular stomatitis virus. The experiment in a line: Antiviral activity against VSV-G enveloped pseudovirus. The data set is classed as functional, organism-based. The essentials: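 VSV-G pseudotyped particles (negative control), incubated with compound instead of H5N1 pseudovirus. MDCK cells (ATCC; DMEM with glutamine plus 10% FCS), seeded at 10⁴/well and grown overnight, then infected and incubated a further 48 h. Cells were PBS-washed and lysed, and luciferase activity was read by luminometer after adding substrate.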

Activity calls are given as the source filed them. The rule behind the calls is not given here.

Broadly, the CC50 is the concentration giving 50% cytotoxicity. Low values mean harm at low concentration, high ones better tolerance by the cells. The term IC50 denotes the concentration at which inhibition is half-maximal. Higher therefore signals lower potency. `COC(=O)[C@]12CC[C@@H](C)[C@H](C)[C@H]1C1=CC[C@@H]3[C@@]4(C)CC[C@H](O[C@@H]5O[C@H](CO)[C@@H](O[C@@H]6O[C@@H](C)[C@H](O)[C@@H](O)[C@H]6O)[C@H](O)[C@H]5O[C@@H]5O[C@@H](C)[C@H](O)[C@@H](O)[C@H]5O)C(C)(C)[C@@H]4CC[C@@]3(C)[C@]1(C)CC2` gave a 50% cytotoxic concentration (CC50) in data set [1] of 13 µM. For the same compound, the inhibition result in data set [2] and in data set [3] was “inactive” each time. This compound also displayed a 50% inhibitory concentration (IC50) in the data set “cells” of 1.02 µM.
In data set [1], `O=C(NCCN1CCCCC1)c1cc(F)cc(C(F)(F)F)c1` showed a CC50 of 1480 µM. Moreover, in “cells”, the half-maximal inhibitory concentration (IC50) came out at 4.45 µM.
Compound `CCOC(=O)[C@]12CC[C@@H](C)[C@H](C)[C@H]1C1=CC[C@@H]3[C@@]4(C)CC[C@H](O[C@@H]5O[C@H](CO)[C@@H](O[C@@H]6O[C@@H](C)[C@H](O)[C@@H](O)[C@H]6O)[C@H](O)[C@H]5O[C@@H]5O[C@@H](C)[C@H](O)[C@@H](O)[C@H]5O)C(C)(C)[C@@H]4CC[C@@]3(C)[C@]1(C)CC2` came in with a CC50 in data set [1] of 19.1 µM. Inhibition in “cells” was half-maximal at 1.16 µM (IC50).
On to `C[C@H]1[C@H](C)CC[C@]2(C(=O)O)CC[C@]3(C)C(=CC[C@@H]4[C@@]5(C)CC[C@H](O[C@@H]6O[C@H](CO)[C@@H](O[C@@H]7O[C@@H](C)[C@H](O)[C@@H](O)[C@H]7O)[C@H](O)[C@H]6O[C@@H]6O[C@@H](C)[C@H](O)[C@@H](O)[C@H]6O)C(C)(C)[C@@H]5CC[C@]43C)[C@H]12`, for which it took 26.2 µM to reach half-maximal cytotoxicity in data set [1] (CC50). Besides, the concentration for half-maximal inhibition (IC50) in “cells” worked out at 10.1 µM.
In data set [1], `C[C@H]1[C@H](C)CC[C@]2(C(=O)N(C)C)CC[C@]3(C)C(=CC[C@@H]4[C@@]5(C)CC[C@H](O[C@@H]6O[C@H](CO)[C@@H](O[C@@H]7O[C@@H](C)[C@H](O)[C@@H](O)[C@H]7O)[C@H](O)[C@H]6O[C@@H]6O[C@@H](C)[C@H](O)[C@@H](O)[C@H]6O)C(C)(C)[C@@H]5CC[C@]43C)[C@H]12` gave a CC50 of 48.6 µM. In addition, the inhibition result in data set [2] and in data set [3] was “inactive” in each case. In addition, it took 0.98 µM to reach half-maximal inhibition in the data set “cells” (IC50).
Turning to `CCN(CC)C(=O)[C@]12CC[C@@H](C)[C@H](C)[C@H]1C1=CC[C@@H]3[C@@]4(C)CC[C@H](O[C@@H]5O[C@H](CO)[C@@H](O[C@@H]6O[C@@H](C)[C@H](O)[C@@H](O)[C@H]6O)[C@H](O)[C@H]5O[C@@H]5O[C@@H](C)[C@H](O)[C@@H](O)[C@H]5O)C(C)(C)[C@@H]4CC[C@@]3(C)[C@]1(C)CC2`, it took 47 µM to reach half-maximal cytotoxicity in data set [1] (CC50). In “cells”, this compound displayed an IC50 of 1.41 µM.
For `C[C@H]1[C@H](C)CC[C@]2(C(=O)OC3CCCC3)CC[C@]3(C)C(=CC[C@@H]4[C@@]5(C)CC[C@H](O[C@@H]6O[C@H](CO)[C@@H](O[C@@H]7O[C@@H](C)[C@H](O)[C@@H](O)[C@H]7O)[C@H](O)[C@H]6O[C@@H]6O[C@@H](C)[C@H](O)[C@@H](O)[C@H]6O)C(C)(C)[C@@H]5CC[C@]43C)[C@H]12`, in that order: 24.2 µM and 4.91 µM.
For `CCCOC(=O)[C@]12CC[C@@H](C)[C@H](C)[C@H]1C1=CC[C@@H]3[C@@]4(C)CC[C@H](O[C@@H]5O[C@H](CO)[C@@H](O[C@@H]6O[C@@H](C)[C@H](O)[C@@H](O)[C@H]6O)[C@H](O)[C@H]5O[C@@H]5O[C@@H](C)[C@H](O)[C@@H](O)[C@H]5O)C(C)(C)[C@@H]4CC[C@@]3(C)[C@]1(C)CC2`, in that order: 19.2 µM and 2.3 µM.
For `CNC(=O)[C@]12CC[C@@H](C)[C@H](C)[C@H]1C1=CC[C@@H]3[C@@]4(C)CC[C@H](O[C@@H]5O[C@H](CO)[C@@H](O[C@@H]6O[C@@H](C)[C@H](O)[C@@H](O)[C@H]6O)[C@H](O)[C@H]5O[C@@H]5O[C@@H](C)[C@H](O)[C@@H](O)[C@H]5O)C(C)(C)[C@@H]4CC[C@@]3(C)[C@]1(C)CC2`, in that order: more than 200 µM and 22.5 µM.
The compound `C=C(C)[C@@H]1CC[C@]2(C(=O)OC)CC[C@]3(C)[C@H](CC[C@@H]4[C@@]5(C)CC[C@H](O[C@@H]6O[C@H](CO)[C@@H](O[C@@H]7O[C@@H](C)[C@H](O)[C@@H](O)[C@H]7O)[C@H](O)[C@H]6O[C@@H]6O[C@@H](C)[C@H](O)[C@@H](O)[C@H]6O)C(C)(C)[C@@H]5CC[C@]43C)[C@H]12` showed a cytotoxic concentration (CC50) in data set [1] of 33.9 µM. The compound also came in with an IC50 in “cells” of 2.08 µM.
Take `COC(=O)[C@]12CCC(C)(C)C[C@H]1C1=CC[C@@H]3[C@@]4(C)CC[C@H](O[C@@H]5O[C@H](CO)[C@@H](O[C@@H]6O[C@@H](C)[C@H](O)[C@@H](O)[C@H]6O)[C@H](O)[C@H]5O[C@@H]5O[C@@H](C)[C@H](O)[C@@H](O)[C@H]5O)C(C)(C)[C@@H]4CC[C@@]3(C)[C@]1(C)CC2`: the CC50 in data set [1] worked out at 16.9 µM. The compound further came in with an IC50 in “cells” of 3.74 µM.
The matching figures for `CCCCCOC(=O)[C@]12CC[C@@H](C)[C@H](C)[C@H]1C1=CC[C@@H]3[C@@]4(C)CC[C@H](O[C@@H]5O[C@H](CO)[C@@H](O[C@@H]6O[C@@H](C)[C@H](O)[C@@H](O)[C@H]6O)[C@H](O)[C@H]5O[C@@H]5O[C@@H](C)[C@H](O)[C@@H](O)[C@H]5O)C(C)(C)[C@@H]4CC[C@@]3(C)[C@]1(C)CC2`: 20.1 µM and 3.72 µM.
`COC(=O)[C@]12CC[C@@H](C)[C@H](C)[C@H]1C1=CC(=O)[C@@H]3[C@@]4(C)CC[C@H](O[C@@H]5O[C@H](CO)[C@@H](O[C@@H]6O[C@@H](C)[C@H](O)[C@@H](O)[C@H]6O)[C@H](O)[C@H]5O[C@@H]5O[C@@H](C)[C@H](O)[C@@H](O)[C@H]5O)C(C)(C)[C@@H]4CC[C@@]3(C)[C@]1(C)CC2`: the CC50 in data set [1] stood at 38.4 µM. In the data set “cells”, this compound had an IC50 of 5.68 µM.
For `C=CCOC(=O)[C@]12CC[C@@H](C)[C@H](C)[C@H]1C1=CC[C@@H]3[C@@]4(C)CC[C@H](O[C@@H]5O[C@H](CO)[C@@H](O[C@@H]6O[C@@H](C)[C@H](O)[C@@H](O)[C@H]6O)[C@H](O)[C@H]5O[C@@H]5O[C@@H](C)[C@H](O)[C@@H](O)[C@H]5O)C(C)(C)[C@@H]4CC[C@@]3(C)[C@]1(C)CC2`, in that order: 21.8 µM and 34 µM.
In data set [1], `COC(=O)[C@@]1(C)CC[C@]2(C)CC[C@]3(C)C(=CC(=O)[C@@H]4[C@@]5(C)CC[C@H](O[C@@H]6O[C@H](CO)[C@@H](O[C@@H]7O[C@@H](C)[C@H](O)[C@@H](O)[C@H]7O)[C@H](O)[C@H]6O[C@@H]6O[C@@H](C)[C@H](O)[C@@H](O)[C@H]6O)C(C)(C)[C@@H]5CC[C@]43C)[C@@H]2C1` had a CC50 of 17.1 µM. For the same compound, the IC50 in “cells” came to 4.93 µM.
Regarding `COC(=O)[C@]12CC[C@@H](C)[C@H](C)[C@H]1C1=CC[C@@H]3[C@@]4(C)CC[C@@H](O[C@@H]5O[C@H](CO)[C@@H](O[C@@H]6O[C@@H](C)[C@H](O)[C@@H](O)[C@H]6O)[C@H](O)[C@H]5O[C@@H]5O[C@@H](C)[C@H](O)[C@@H](O)[C@H]5O)C(C)(C)[C@@H]4CC[C@@]3(C)[C@]1(C)CC2`, the CC50 in data set [1] was more than 200 µM. Moreover, the inhibition entry in data set [2] and in data set [3] was “inactive” in each case. The IC50 in “cells” came to 1.33 µM.

The values are drawn from ChEMBL document CHEMBL3414427, “Structure-activity relationships of 3-O-β-chacotriosyl ursolic acid derivatives as novel H5N1 entry inhibitors” (Eur J Med Chem, 2015).
